From paper PMC11909909 (BMC Pharmacology & Toxicology, 2025)

Experiments:
[1] = system: coagulation parameters (PT, PTA, APTT, TT); test: Coagulation parameters; type: in vivo, healthy Chinese subjects; conditions: for PT / TT / APTT / PTA: mean ± SD
[2] = Pharmacokinetics after a single 150 mg oral dose, fasting or postprandial; type: in vivo, healthy Chinese subjects
How it was run: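 Healthy volunteers, 50 per fasting or fed trial, in a randomized two-sequence (TRTR/RTRT), four-period, fully replicated crossover with a 7-day washout. Each dose was one 150 mg capsule with 240 mL warm boiled water, given fed after a ~950 kcal high-fat meal. 18 venous samples per period to 48 h in precooled EDTA-K2 tubes, spun 1700g 10 min 4 °C, plasma stored ≤−60 °C. Total-dabigatran range 1.000–300.0 ng/mL; parameters per subject.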

SMILES	change of TT values after administration ([1]; both fasting and postprandial)	PT ([1]; fasting, fourth periodicity, n = 48, screening 13.01 ± 0.490) [s]	TT ([1]; fasting, fourth periodicity, n = 48, screening 17.71 ± 0.880) [s]	APTT ([1]; fasting, fourth periodicity, n = 48, screening 36.22 ± 3.090) [s]	PTA ([1]; fasting, fourth periodicity, n = 48, screening 101.7 ± 7.960) [%]	PT ([1]; fasting, second periodicity, n = 50, screening 13.01 ± 0.490) [s]	TT ([1]; fasting, second periodicity, n = 50, screening 17.71 ± 0.880) [s]	APTT ([1]; fasting, second periodicity, n = 50, screening 36.22 ± 3.090) [s]	PTA ([1]; fasting, second periodicity, n = 50, screening 101.7 ± 7.960) [%]	PT ([1]; postprandial, fourth periodicity, n = 50, screening 12.62 ± 0.570) [s]	TT ([1]; postprandial, fourth periodicity, n = 50, screening 17.63 ± 0.940) [s]	APTT ([1]; postprandial, fourth periodicity, n = 50, screening 36.25 ± 2.860) [s]	PTA ([1]; postprandial, fourth periodicity, n = 50, screening 108.9 ± 10.58) [%]	PT ([1]; postprandial, second periodicity, n = 50, screening 12.62 ± 0.570) [s]	TT ([1]; postprandial, second periodicity, n = 50, screening 17.63 ± 0.940) [s]	APTT ([1]; postprandial, second periodicity, n = 50, screening 36.25 ± 2.860) [s]	PTA ([1]; postprandial, second periodicity, n = 50, screening 108.9 ± 10.58) [%]	Tmax ([2]; after a high-fat meal, median, both formulations) [h]	Tmax ([2]; human, plasma, oral, 150 mg) [h]
CCCCCCOC(=O)N=C(N)c1ccc(NCc2nc3cc(C(=O)N(CCC(=O)OCC)c4ccccn4)ccc3n2C)cc1 [dabigatran etexilate]	increased more significantly	13.07 ± 0.488	20.73 ± 2.099	36.61 ± 3.352	101.2 ± 8.167	12.89 ± 0.475	19.58 ± 1.976	36.71 ± 3.947	104.4 ± 8.741	12.82 ± 0.479	21.30 ± 2.537	36.22 ± 2.746	105.5 ± 8.808	13.14 ± 0.504	20.78 ± 2.490	36.06 ± 2.660	100.2 ± 8.297	–	–
[H]/N=C(/N)c1ccc(NCc2nc3cc(C(=O)N(CCC(=O)O)c4ccccn4)ccc3n2C)cc1 [dabigatran]	–	–	–	–	–	–	–	–	–	–	–	–	–	–	–	–	–	4	2.5
